Experimental data: paper PMC3016492 (Cellular and Molecular Life Sciences: CMLS, 2010)
Read-outs that look alike come from different tables or passages of the source.

Experiments:
[1] = test system: PKA-induced nuclear export of MK5; test: PKA-induced nuclear export of EGFP-MK5 in PC12 cells; type: cell-based; conditions: 10 μM forskolin, 30 min, no compound 11, untreated control 6%
Outline: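 PC12 cells were grown in F-12K with 2 mM L-glutamine, 1.5 g/l sodium bicarbonate, 15% horse serum, 2.5% fetal calf serum, penicillin and streptomycin. They were transfected with EGFP-MK5 by nucleofection, then left untreated or pretreated with 20 μM test compound. Next came 10 μM forskolin for 30 min. Cells were fixed in 4% formaldehyde for 10 min and washed in PBS. Several hundred cells were scored by confocal microscopy for nuclear plus cytosolic EGFP-MK5.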

PKB2 = conditions: 10 μM; cited from earlier work
DYRK1A [2] = biological target: T1, DYRK1A (Homo sapiens, UniProt Q13627); conditions: 10 μM; cited from earlier work
PHK = conditions: 10 μM; cited from earlier work
GSK3β = conditions: 10 μM; cited from earlier work
PDK1 [3] = biological target: T2, PDK1 (Homo sapiens, UniProt O15530); conditions: 10 μM; cited from earlier work
T2 sequence (O15530 1-556): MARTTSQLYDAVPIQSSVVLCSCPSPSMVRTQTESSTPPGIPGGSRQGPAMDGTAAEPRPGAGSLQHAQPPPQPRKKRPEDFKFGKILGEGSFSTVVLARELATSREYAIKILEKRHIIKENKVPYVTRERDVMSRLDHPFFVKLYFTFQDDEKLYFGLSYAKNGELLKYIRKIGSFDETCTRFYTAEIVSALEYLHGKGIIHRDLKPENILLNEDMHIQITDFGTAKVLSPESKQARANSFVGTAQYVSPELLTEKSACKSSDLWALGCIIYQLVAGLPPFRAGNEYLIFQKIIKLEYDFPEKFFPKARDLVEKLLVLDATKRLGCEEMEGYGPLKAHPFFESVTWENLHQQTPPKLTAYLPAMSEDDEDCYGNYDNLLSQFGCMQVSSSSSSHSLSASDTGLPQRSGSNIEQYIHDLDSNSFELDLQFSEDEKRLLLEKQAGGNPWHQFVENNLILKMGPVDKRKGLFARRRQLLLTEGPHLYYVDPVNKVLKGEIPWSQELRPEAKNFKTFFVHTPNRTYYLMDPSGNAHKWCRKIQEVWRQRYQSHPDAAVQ

MK5 [4] = biological target: T3, MK5 (Homo sapiens, UniProt Q8IW41); conditions: read-out: IC50 MK5; cited from earlier work
T3 sequence (Q8IW41 1-473): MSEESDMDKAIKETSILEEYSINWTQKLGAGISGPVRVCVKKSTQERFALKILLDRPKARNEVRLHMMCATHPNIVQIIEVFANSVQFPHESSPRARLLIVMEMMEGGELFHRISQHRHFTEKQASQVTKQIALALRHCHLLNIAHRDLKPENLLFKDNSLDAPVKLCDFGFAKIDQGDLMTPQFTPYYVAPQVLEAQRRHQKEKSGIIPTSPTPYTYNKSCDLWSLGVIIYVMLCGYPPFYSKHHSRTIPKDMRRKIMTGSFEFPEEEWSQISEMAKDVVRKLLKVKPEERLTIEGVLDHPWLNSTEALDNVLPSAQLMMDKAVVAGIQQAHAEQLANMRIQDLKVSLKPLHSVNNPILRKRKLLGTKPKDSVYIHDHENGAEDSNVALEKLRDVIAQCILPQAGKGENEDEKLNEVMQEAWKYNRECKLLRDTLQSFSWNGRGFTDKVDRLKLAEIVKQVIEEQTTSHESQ

p70^S6K = conditions: 10 μM; cited from earlier work
IKKβ = conditions: 10 μM; cited from earlier work
smMLCK = conditions: 10 μM; cited from earlier work
ERK8 = conditions: 10 μM; cited from earlier work
Aurora B = conditions: 10 μM; cited from earlier work
MK3 = MK3 (Homo sapiens, UniProt Q16644); conditions: 10 μM; cited from earlier work
Chain of MK3 (Q16644 whole entry, species assumed): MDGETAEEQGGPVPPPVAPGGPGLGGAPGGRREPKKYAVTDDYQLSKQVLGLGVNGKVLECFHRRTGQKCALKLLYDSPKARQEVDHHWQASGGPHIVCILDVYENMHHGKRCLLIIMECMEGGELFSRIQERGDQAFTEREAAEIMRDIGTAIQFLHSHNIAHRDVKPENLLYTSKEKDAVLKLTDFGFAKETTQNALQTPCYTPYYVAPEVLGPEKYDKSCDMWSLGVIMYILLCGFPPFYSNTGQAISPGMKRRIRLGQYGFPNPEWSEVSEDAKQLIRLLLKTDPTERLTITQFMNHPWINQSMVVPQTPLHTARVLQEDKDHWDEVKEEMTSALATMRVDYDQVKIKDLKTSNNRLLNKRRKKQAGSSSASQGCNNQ

PLK1 = PLK1 (Homo sapiens, UniProt P53350); conditions: 10 μM; cited from earlier work
Chain of PLK1 (P53350 whole entry): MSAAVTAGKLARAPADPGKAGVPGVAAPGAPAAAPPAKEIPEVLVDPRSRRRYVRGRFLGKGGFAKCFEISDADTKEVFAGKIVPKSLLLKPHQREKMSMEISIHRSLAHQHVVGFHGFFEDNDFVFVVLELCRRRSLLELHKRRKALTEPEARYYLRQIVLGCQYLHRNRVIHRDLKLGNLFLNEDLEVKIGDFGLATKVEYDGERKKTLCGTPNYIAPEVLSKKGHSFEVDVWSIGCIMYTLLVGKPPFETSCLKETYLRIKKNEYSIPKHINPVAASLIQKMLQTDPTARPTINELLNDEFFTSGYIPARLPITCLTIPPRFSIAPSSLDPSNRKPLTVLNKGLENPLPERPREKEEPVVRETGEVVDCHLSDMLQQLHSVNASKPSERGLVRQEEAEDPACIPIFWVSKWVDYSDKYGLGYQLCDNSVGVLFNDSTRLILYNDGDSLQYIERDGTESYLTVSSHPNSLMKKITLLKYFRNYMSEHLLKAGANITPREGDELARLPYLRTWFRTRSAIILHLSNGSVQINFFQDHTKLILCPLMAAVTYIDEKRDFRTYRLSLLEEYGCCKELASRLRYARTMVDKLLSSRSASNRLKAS

MSK1 = conditions: 10 μM; cited from earlier work
RSK2 = conditions: 10 μM; cited from earlier work
p38δ = conditions: 10 μM; cited from earlier work
PKA = PKA (Homo sapiens, UniProt P17612); conditions: 10 μM; cited from earlier work
MK5 [5] = biological target: T3, MK5; test: MK5 kinase activity against PRAKtide substrate peptide; type: biochemical; conditions: for inhibition of MK5 enzyme activity (in words): initial screening at 2 mM
ROCK-II = conditions: 10 μM; cited from earlier work
PDK1 [6] = biological target: T2, PDK1; conditions: 10 μM; cited from earlier work; remark: listed apart in the source
MK5 [7] = biological target: T3, MK5; conditions: read-out: IC50 MK5; cited from earlier work; remark: listed apart in the source
ERK2 = ERK2 (Homo sapiens, UniProt P28482); conditions: 10 μM; cited from earlier work
Chain of ERK2 (P28482 whole entry): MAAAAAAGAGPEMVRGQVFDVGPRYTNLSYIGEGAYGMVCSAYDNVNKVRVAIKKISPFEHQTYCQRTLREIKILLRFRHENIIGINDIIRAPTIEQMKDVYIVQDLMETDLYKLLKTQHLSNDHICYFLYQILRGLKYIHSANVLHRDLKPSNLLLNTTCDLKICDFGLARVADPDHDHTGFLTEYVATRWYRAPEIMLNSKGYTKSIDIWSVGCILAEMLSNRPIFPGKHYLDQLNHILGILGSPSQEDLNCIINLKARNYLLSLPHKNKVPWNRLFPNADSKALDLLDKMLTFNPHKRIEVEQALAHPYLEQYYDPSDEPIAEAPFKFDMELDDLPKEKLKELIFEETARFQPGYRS

DYRK1A [8] = biological target: T1, DYRK1A; conditions: 10 μM; cited from earlier work; remark: listed apart in the source

Question: With C=C[C@@]1(C)CC(=O)[C@]2(O)[C@@]3(C)[C@@H](O)CCC(C)(C)[C@@H]3[C@H](O)[C@H](OC(C)=O)[C@@]2(C)O1 [forskolin] as the molecule, how does the “cells displaying both nuclear and cytosolic EGFP-MK5” value [1] read?
Answer: approximately 84%

Question: And the “cells displaying both nuclear and cytosolic EGFP-MK5” value ([1]; listed as Forskolin)?
Answer: 84%

Question: What does the source list for COc1ccc(C=CC(=O)c2c(O)cc(OC)cc2OC)cc1 [flavokavain A]?
Answer: inhibition of PKB2 (PKB2): 40–70%; inhibition of DYRK1A (in words, relative to MK5) (DYRK1A [2]): more or to a similar extent; inhibition of PHK (PHK): 40–70%; inhibition of GSK3β (GSK3β): 40–70%; inhibition of PDK1 (PDK1 [3]): 40–70%; IC50 (MK5 [4]): 10 µM; inhibition of p70^S6K (p70^S6K): 40–70%; inhibition of IKKβ (in words, relative to MK5) (IKKβ): more or to a similar extent; inhibition of smMLCK (smMLCK): 40–70%; inhibition of ERK8 (ERK8): 40–70%; inhibition of Aurora B (in words, relative to MK5) (Aurora B): more or to a similar extent; inhibition of MK3 (in words, relative to MK5) (MK3): more or to a similar extent; inhibition of PLK1 (PLK1): 40–70%; inhibition of MSK1 (MSK1): 40–70%; inhibition of RSK2 (RSK2): 40–70%; inhibition of p38δ (p38δ): 40–70%; inhibition of PKA (PKA): 40–70%

Question: With CCN1C[C@]2(COC)[C@H](O)C[C@H](OC)[C@]34C1[C@H]([C@H](OC)[C@H]23)[C@]1(O)[C@H]2[C@@H](O)[C@](O)(C[C@H]24)[C@@H](OC)[C@@H]1O [Compound 8, aconine] as the molecule, how does the Ki (MK5 [5]) read?
Answer: 301 µM

Question: What about the “IC50 MK5 (in words)” value (MK5 [5]; dose-response, PRAKtide substrate) of the same molecule?
Answer: in the mM range

Question: What about the “inhibition of MK5 enzyme activity (in words)” value (MK5 [5]) of the same molecule?
Answer: completely blocked

Question: And the “mode of inhibition against ATP” value (MK5 [5]; varying ATP concentrations, Lineweaver-Burk)?
Answer: ATP-competitive

Question: Which results are given for O=C(O[C@@H]1Cc2c(O)cc(O)cc2O[C@@H]1c1cc(O)c(O)c(O)c1)c1cc(O)c(O)c(O)c1 [EGCG, epigallocatechin gallate]?
Answer: inhibition of in vitro kinase activity of ROCK-II (ROCK-II): ~ 90%; inhibition of in vitro kinase activity of PDK1 (PDK1 [6]): ~ 90%; IC50 (MK5 [7]): < 10 µM; inhibition of in vitro kinase activity of ERK2 (ERK2): ~ 90%; inhibition of in vitro kinase activity of DYRK1A (DYRK1A [8]): ~ 90%

Question: For CCN1C[C@]2(COC)[C@H](O)C[C@H](OC)[C@@]34[C@@H]5C[C@@]6(O)[C@H](OC(=O)c7ccccc7)[C@@H]5[C@@](OC(C)=O)([C@@H]([C@H](OC)[C@H]23)[C@@H]14)[C@@H](O)[C@@H]6OC [Compound 6, aconitine], which “inhibition of MK5 enzyme activity (in words)” value (MK5 [5]) is on record?
Answer: completely blocked
